Results published in ChEMBL document CHEMBL4325893, “Synthesis and antibacterial profiles of targeted triclosan derivatives” (2019).
Converted amounts (≈) assume the structure as drawn.

Tests used:
Aeromonas hydrophila = experiment: Antibacterial activity against Aeromonas hydrophila OCC 778 after 18 hrs; format: functional; details: OCC 778, 18 h
Outline: (§1)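 Broth microdilution in Nutrient Broth No. 2; stocks in ethanol diluted to 0.01–128 µg/ml (triclosan) or 0.25–256 µg/ml (glycosides). Overnight 37 °C NB2 cultures diluted 1 in 10^4 in saline and added to the dilutions. Incubation at 37 °C with agitation, OD read every 15 min; MIC is the lowest concentration preventing any OD rise after 18 h.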

Citrobacter freundii [1] = experiment: Antibacterial activity against Citrobacter freundii OCC 851 after 18 hrs; format: functional; details: OCC 851, 18 h; outline: as §1
Cronobacter sakazakii = experiment: Antibacterial activity against Cronobacter sakazakii 29544 after 18 hrs; format: functional; details: Cronobacter sakazakii, 29544, 18 h; outline: as §1
Klebsiella aerogenes [2] = experiment: Antibacterial activity against Enterobacter aerogenes ATCC 13048 after 18 hrs; format: functional; details: ATCC 13048, 18 h; outline: as §1
[3] = Antibacterial activity against Enterobacter cloacae ATCC 13047 after 18 hrs; format: functional, Enterobacter cloacae subsp. cloacae; details: ATCC 13047, 18 h; outline: as §1
Escherichia coli [4] = experiment: Antibacterial activity against Escherichia coli ATCC 8739 after 18 hrs; format: functional; details: ATCC 8739, 18 h; outline: as §1
Escherichia coli [5] = experiment: Antibacterial activity against Escherichia coli ATCC 10536 after 18 hrs; format: functional; details: ATCC 10536, 18 h; outline: as §1
Escherichia coli [6] = experiment: Antibacterial activity against Escherichia coli ATCC 11775 after 18 hrs; format: functional; outline: as §1
Escherichia coli [7] = experiment: Antibacterial activity against Escherichia coli ATCC 25922 after 18 hrs; format: functional; details: ATCC 25922, 18 h; outline: as §1
Escherichia coli [8] = experiment: Antibacterial activity against Escherichia coli ATCC 35218 after 18 hrs; format: functional; details: ATCC 35218, 18 h; outline: as §1
Escherichia coli [9] = experiment: Antibacterial activity against Escherichia coli 700728 after 18 hrs; format: functional; details: Escherichia coli, 700728, 18 h; outline: as §1
Escherichia coli [10] = experiment: Antibacterial activity against Escherichia coli NCTC 13216 after 18 hrs; format: functional; details: NCTC 13216, 18 h; outline: as §1
Escherichia coli [11] = experiment: Antibacterial activity against Escherichia coli OCC 122 after 18 hrs; format: functional; details: OCC 122, 18 h; outline: as §1
Escherichia hermannii = experiment: Antibacterial activity against Escherichia hermannii 33650 after 18 hrs; format: functional; details: Atlantibacter hermannii, 33650, 18 h; outline: as §1
Hafnia alvei = experiment: Antibacterial activity against Hafnia alvei 13337 after 18 hrs; format: functional; details: Hafnia alvei, 13337, 18 h; outline: as §1
Klebsiella aerogenes [12] = experiment: Antibacterial activity against Klebsiella aerogenes NCTC 8167 after 18 hrs; format: functional; details: NCTC 8167, 18 h; outline: as §1
Klebsiella pneumoniae [13] = experiment: Antibacterial activity against Klebsiella pneumoniae ATCC 10031 after 18 hrs; format: functional; details: ATCC 10031, 18 h; outline: as §1
Proteus mirabilis = experiment: Antibacterial activity against Proteus mirabilis ATCC 12453 after 18 hrs; format: functional; details: ATCC 12453, 18 h; outline: as §1
Proteus vulgaris = experiment: Antibacterial activity against Proteus vulgaris OCC 195 after 18 hrs; format: functional; details: OCC 195, 18 h; outline: as §1
Pseudomonas aeruginosa = experiment: Antibacterial activity against Pseudomonas aeruginosa ATCC 27853 after 18 hrs; format: functional; details: ATCC 27853, 18 h; outline: as §1
Klebsiella pneumoniae [14] = experiment: Antibacterial activity against Klebsiella pneumoniae ATCC 13883 after 18 hrs; format: functional; details: ATCC 13883, 18 h; outline: as §1
Citrobacter freundii [15] = experiment: Antibacterial activity against Citrobacter freundii 8090 after 18 hrs; format: functional; details: Citrobacter freundii, 8090, 18 h; outline: as §1
Serratia marcescens = experiment: Antibacterial activity against Serratia marcescens OCC 217 after 18 hrs; format: functional; details: OCC 217, 18 h; outline: as §1
Bacillus cereus = experiment: Antibacterial activity against Bacillus cereus ATCC 14579 after 18 hrs; format: functional; details: ATCC 14579, 18 h; outline: as §1
Bacillus subtilis = experiment: Antibacterial activity against Bacillus subtilis NCTC 10073 after 18 hrs; format: functional; details: NCTC 10073, 18 h; outline: as §1
Enterococcus faecalis [16] = experiment: Antibacterial activity against Enterococcus faecalis ATCC 29212 after 18 hrs; format: functional; details: ATCC 29212, 18 h; outline: as §1
Enterococcus faecalis [17] = experiment: Antibacterial activity against Enterococcus faecalis ATCC 33186 after 18 hrs; format: functional; details: ATCC 33186, 18 h; outline: as §1
Enterococcus faecium = experiment: Antibacterial activity against Enterococcus faecium ATCC 19434 after 18 hrs; format: functional; details: ATCC 19434, 18 h; outline: as §1

O[C@@H]1[C@@H](Oc2cc(Cl)ccc2Oc2ccc(Cl)cc2Cl)OC[C@@H](O)[C@H]1O
MIC (Aeromonas hydrophila): 128 µg/mL (≈ 304 µM) | MIC (Citrobacter freundii [1]): 8 µg/mL (≈ 19 µM) | MIC (Cronobacter sakazakii): 8 µg/mL (≈ 19 µM) | MIC (Klebsiella aerogenes [2]): 8 µg/mL (≈ 19 µM) | MIC [3]: 0.5 µg/mL (≈ 1.19 µM) | MIC (Escherichia coli [4]): 0.5 to 4 µg/mL (≈ 1.19 to 9.49 µM) | MIC (Escherichia coli [5]): 0.5 to 4 µg/mL (≈ 1.19 to 9.49 µM) | MIC (Escherichia coli [6]): 0.5 to 4 µg/mL (≈ 1.19 to 9.49 µM) | MIC (Escherichia coli [7]): 0.5 to 4 µg/mL (≈ 1.19 to 9.49 µM) | MIC (Escherichia coli [8]): 0.5 to 4 µg/mL (≈ 1.19 to 9.49 µM) | MIC (Escherichia coli [9]): 0.5 to 4 µg/mL (≈ 1.19 to 9.49 µM) | MIC (Escherichia coli [10]): 0.5 to 4 µg/mL (≈ 1.19 to 9.49 µM) | MIC (Escherichia coli [11]): 0.5 to 4 µg/mL (≈ 1.19 to 9.49 µM) | MIC (Escherichia hermannii): 1 µg/mL (≈ 2.37 µM) | MIC (Hafnia alvei): 0.5 µg/mL (≈ 1.19 µM) | MIC (Klebsiella aerogenes [12]): 4 µg/mL (≈ 9.49 µM) | MIC (Klebsiella pneumoniae [13]): 0.5 µg/mL (≈ 1.19 µM) | MIC (Proteus mirabilis): 4 µg/mL (≈ 9.49 µM) | MIC (Proteus vulgaris): 16 µg/mL (≈ 37.9 µM) | MIC (Pseudomonas aeruginosa): > 256 µg/mL | MIC (Klebsiella pneumoniae [14]): 0.5 µg/mL (≈ 1.19 µM) | MIC (Citrobacter freundii [15]): 8 µg/mL (≈ 19 µM) | MIC (Serratia marcescens): > 256 µg/mL | MIC (Bacillus cereus): 128 µg/mL (≈ 304 µM) | MIC (Bacillus subtilis): 32 µg/mL (≈ 75.9 µM) | MIC (Enterococcus faecalis [16]): 128 µg/mL (≈ 304 µM) | MIC (Enterococcus faecalis [17]): 128 µg/mL (≈ 304 µM) | MIC (Enterococcus faecium): 256 µg/mL (≈ 607 µM)
